In data set [1] the target is RAF proto-oncogene serine/threonine-protein kinase (Homo sapiens, UniProt P04049). Nature of the data set: Inhibitory activity against human Raf-1 kinase. In outline: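 EE-tagged c-Raf and Mek made in baculovirus-infected Sf-9 cells, immuno-affinity purified. Raf (4 μg/mL) with Mek substrate (20 μg/mL) in 200 mM Tris pH 8.2, 100 mM NaCl, 20 mM 2-mercaptoethanol; compound added before starting with 10 μM γ-[³³P]ATP stock. 32 °C, 25 min; phosphocellulose filter capture, scintillation count.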
RAF proto-oncogene serine/threonine-protein kinase, sequence (P04049 whole entry): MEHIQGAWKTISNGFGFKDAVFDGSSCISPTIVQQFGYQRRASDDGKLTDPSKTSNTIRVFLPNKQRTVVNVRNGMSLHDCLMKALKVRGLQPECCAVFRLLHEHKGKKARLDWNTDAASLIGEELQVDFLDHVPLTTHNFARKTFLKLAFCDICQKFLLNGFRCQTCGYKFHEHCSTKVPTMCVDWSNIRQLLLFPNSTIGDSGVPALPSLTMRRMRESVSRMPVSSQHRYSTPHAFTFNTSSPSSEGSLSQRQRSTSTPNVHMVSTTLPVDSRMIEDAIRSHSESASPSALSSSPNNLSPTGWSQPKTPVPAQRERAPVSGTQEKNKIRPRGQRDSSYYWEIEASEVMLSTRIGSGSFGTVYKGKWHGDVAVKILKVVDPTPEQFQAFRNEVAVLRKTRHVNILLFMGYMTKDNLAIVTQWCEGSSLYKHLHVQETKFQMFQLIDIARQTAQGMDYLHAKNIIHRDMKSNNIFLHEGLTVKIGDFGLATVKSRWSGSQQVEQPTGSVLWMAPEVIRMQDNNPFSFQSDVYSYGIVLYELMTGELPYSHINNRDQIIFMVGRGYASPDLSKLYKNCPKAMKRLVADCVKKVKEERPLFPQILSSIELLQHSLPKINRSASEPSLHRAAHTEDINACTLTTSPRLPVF

Data set [2] can be described thus: Solubility at pH 2.7. The data set is classed as physicochemical. To be noted: buffer.
Data set [3] is described as follows: Solubility at pH 7.2. The data set is classed as physicochemical. To be noted: buffer. In outline: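 Aqueous solubility determined in 0.5× PBS at pH 7.2; reported in µg/mL.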

SMILES strings stand for the structures. Values after ≈ are worked out from the molar mass of the structure shown.

`CNC(=O)c1cncc(Oc2ccc(NC(=O)Nc3ccc(Cl)c(C(F)(F)F)c3)cc2)c1`: half-maximal inhibition in data set [1] (IC50) required 50 nM.

As for `COc1ccc(C(F)(F)F)cc1NC(=O)Nc1ccc(Oc2cccc(C(=O)Nc3ccc(N(C)C)cc3)c2)cc1`, half-maximal inhibition in data set [1] (IC50) required 410 nM. Compared with the last molecule, the IC50 is about 8.2-fold higher. Still for that read-out and setting: under `CC(C)(C)c1cc(NC(=O)Nc2ccc(Oc3cccc(C(=O)NCc4ccccc4)c3)cc2)no1` stands 460 nM. Consider `O=C(Nc1ccc(Oc2ccnc(C(=O)NCCN3CCOCC3)c2)cc1)Nc1ccc(Br)c(C(F)(F)F)c1`, for which the solubility in data set [2] was 39 µg/mL (≈ 64.1 µM); in data set [3], at most 5 µg/mL. In data set [1], this molecule gave an IC50 of 60 nM. The molecule `CC(C)NC(=O)c1cc(Oc2ccc(NC(=O)Nc3ccc(Cl)c(C(F)(F)F)c3)cc2)ccn1` returned an IC50 in data set [1] of 2300 nM.

In data set [1], `CNC(=O)c1cc(Oc2ccc(NC(=O)Nc3cc(C(F)(F)F)ccc3OC)cc2)ccn1` returned an IC50 of 53 nM. This IC50 is about 43-fold lower than that of the molecule before. Still for that read-out and setting: under `CNC(=O)c1cccc(Oc2ccc(NC(=O)Nc3cc(C(F)(F)F)ccc3OC)cc2)c1` stands 130 nM; under `CNC(=O)c1cccc(Oc2ccc(NC(=O)Nc3ccc(Cl)c(C(F)(F)F)c3)cc2)c1`, 130 nM.

In the case of `O=C(Nc1ccc(Oc2cncc(C(=O)NCCN3CCOCC3)c2)cc1)Nc1ccc(Cl)c(C(F)(F)F)c1`, the solubility is 36 µg/mL (≈ 63.8 µM) in data set [2] and at most 5 µg/mL in data set [3]. In data set [1], this molecule had an IC50 of 140 nM. `COc1ccc(NC(=O)c2cccc(Oc3ccc(NC(=O)Nc4cc(C(F)(F)F)ccc4OC)cc3)c2)cn1` gave an IC50 in data set [1] of 150 nM.

As to `CCNC(=O)c1cc(Oc2ccc(NC(=O)Nc3cc(C(F)(F)F)ccc3OC)cc2)ccn1`, inhibition in data set [1] was half-maximal at 460 nM (IC50).

For `O=C(Nc1ccc(Oc2cccc(C(=O)Nc3cccnc3)c2)cc1)Nc1ccc(Cl)c(C(F)(F)F)c1`, half-maximal inhibition in data set [1] (IC50) was put at 44 nM. Against the preceding molecule, the IC50 is about 10-fold lower. On the same count and under the same terms, under `CN(C)C(=O)c1cc(Oc2ccc(NC(=O)Nc3ccc(Br)c(C(F)(F)F)c3)cc2)ccn1` stands 170 nM; under `CCNC(=O)c1cccc(Oc2ccc(NC(=O)Nc3cc(C(C)(C)C)on3)cc2)c1`, 130 nM. Still for that read-out and setting: under `CN(C)C(=O)c1cc(Oc2ccc(NC(=O)Nc3ccc(Cl)c(C(F)(F)F)c3)cc2)ccn1` stands 300 nM; under `O=C(Nc1ccc(Oc2cccc(C(=O)NCCN3CCOCC3)c2)cc1)Nc1ccc(Cl)c(C(F)(F)F)c1`, 70 nM. In turn, `O=C(Nc1ccc(Oc2cccc(C(=O)NCCNc3ccccc3)c2)cc1)Nc1ccc(Cl)c(C(F)(F)F)c1` showed an IC50 in data set [1] of 160 nM. With `O=C(Nc1ccc(Oc2ccnc(C(=O)NCCN3CCOCC3)c2)cc1)Nc1ccc(Cl)c(C(F)(F)F)c1`, the solubility in data set [2] was 141 µg/mL (≈ 250 µM); in data set [3], at most 5 µg/mL. The molecule also gave an IC50 in data set [1] of 73 nM. `COc1ccc(C(F)(F)F)cc1NC(=O)Nc1ccc(Oc2ccnc(C(=O)N(C)C)c2)cc1` gave an IC50 in data set [1] of 330 nM. On the same count and under the same terms, under `COc1ccc(C(F)(F)F)cc1NC(=O)Nc1ccc(Oc2cccc(C(=O)Nc3ccc(N4CCOCC4)cc3)c2)cc1` stands 210 nM; under `CNC(=O)c1cccc(Oc2ccc(NC(=O)Nc3cc(C(C)(C)C)on3)cc2)c1`, 120 nM. Still for that read-out and setting: the result for `CC(C)(C)c1cc(NC(=O)Nc2ccc(Oc3ccncc3)cc2)no1` reads 230 nM; that for `COc1ccncc1NC(=O)c1cccc(Oc2ccc(NC(=O)Nc3ccc(Cl)c(C(F)(F)F)c3)cc2)c1`, 130 nM; that for `CC(C)(C)c1cc(NC(=O)Nc2ccc(Oc3cccc(C(=O)Nc4cccnc4)c3)cc2)no1`, 68 nM. As for `O=C(Nc1ccc(Oc2cccc(C(=O)NCCN3CCCCC3)c2)cc1)Nc1ccc(Cl)c(C(F)(F)F)c1`, in data set [1], half-maximal inhibition (IC50) required 82 nM. For the molecule `COc1ccc(C(F)(F)F)cc1NC(=O)Nc1ccc(Oc2cncc(C(=O)NCCN(C)C)c2)cc1`, the figures for the solubility in data set [2] and in data set [3] were 129 µg/mL (≈ 249 µM) and 41 µg/mL (≈ 79.2 µM), respectively. This molecule also showed an IC50 in data set [1] of 100 nM. With `CCNC(=O)c1cc(Oc2ccc(NC(=O)Nc3ccc(Br)c(C(F)(F)F)c3)cc2)ccn1`, inhibition in data set [1] was half-maximal at 27 nM (IC50).

`CC(C)(C)c1cc(NC(=O)Nc2ccc(Oc3cccc(C(=O)Nc4ccccc4)c3)cc2)no1`: the IC50 in data set [1] was 370 nM.

The molecule `CCNC(=O)c1cc(Oc2ccc(NC(=O)Nc3ccc(Cl)c(C(F)(F)F)c3)cc2)ccn1` returned an IC50 in data set [1] of 26 nM. Same read-out and setting: under `COc1ccc(C(F)(F)F)cc1NC(=O)Nc1ccc(Oc2ccnc(C(=O)NCC(C)C)c2)cc1` stands 500 nM; under `CNC(=O)c1cc(Oc2ccc(NC(=O)Nc3ccc(Br)c(C(F)(F)F)c3)cc2)ccn1`, 6 nM. On the same count and under the same terms, under `COc1ccc(C(F)(F)F)cc1NC(=O)Nc1ccc(Oc2cncc(C(=O)NCCN3CCOCC3)c2)cc1` stands 63 nM; under `COCCNC(=O)c1cccc(Oc2ccc(NC(=O)Nc3ccc(Cl)c(C(F)(F)F)c3)cc2)c1`, 110 nM. Take `CNC(=O)c1cncc(Oc2ccc(NC(=O)Nc3cc(C(F)(F)F)ccc3OC)cc2)c1`: the solubility in data set [2] and in data set [3] was at most 4 µg/mL throughout. Moreover, the IC50 in data set [1] worked out at 61 nM. In data set [1], `CCCNC(=O)c1cccc(Oc2ccc(NC(=O)Nc3cc(C(C)(C)C)on3)cc2)c1` came in with an IC50 of 140 nM.

With `CNC(=O)c1cc(Oc2ccc(NC(=O)Nc3cc(C(C)(C)C)on3)cc2)ccn1`, the IC50 in data set [1] came out at 38 nM. Same read-out and setting: under `COc1ccc(C(F)(F)F)cc1NC(=O)Nc1ccc(Oc2cccc(C(=O)Nc3cccnc3)c2)cc1` stands 100 nM; under `O=C(Nc1ccc(Oc2cccc(C(=O)Nc3ccc(N4CCOCC4)cc3)c2)cc1)Nc1ccc(Cl)c(C(F)(F)F)c1`, 160 nM; under `CCC1CCCN1CNC(=O)c1cccc(Oc2ccc(NC(=O)Nc3ccc(Cl)c(C(F)(F)F)c3)cc2)c1` (configuration not stated), 270 nM. Still for that read-out and setting: the result for `CN(C)C(=O)c1cccc(Oc2ccc(NC(=O)Nc3cc(C(C)(C)C)on3)cc2)c1` reads 5800 nM. Still for that read-out and setting: under `CN(C)c1ccc(NC(=O)c2cccc(Oc3ccc(NC(=O)Nc4ccc(Cl)c(C(F)(F)F)c4)cc3)c2)cc1` stands 230 nM; under `CC(C)(C)c1cc(NC(=O)Nc2ccc(Oc3ccccc3)cc2)no1`, 1100 nM.

One may read the IC50 as the concentration needed to halve the response being measured. A lower IC50 goes with greater potency in that assay. For orientation: solubility means the concentration that dissolves in the medium under given conditions. Higher therefore signals a readily soluble substance.
